Converted amounts (≈) assume the structure as drawn.

Data set [1] has as its system Mus musculus. Briefly: Blood level after oral administration in mice (50 mg/kg) was determined by bioassay procedure and represent total activity present in the serum. The data set is classed as ADME, organism-based. The conditions noted are these: in vivo. The method, boiled down: (§1)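 Single oral dose of 50 mg/kg to mice. Blood taken from groups of six mice at 0.5, 1, 2 and 4 h after dosing. Serum levels measured by disk agar diffusion bioassay with Bacillus subtilis ATCC 6633 on Seed Agar, plates incubated 18 h at 37 °C, giving total activity in serum. AUC 0-4 h expressed as μg/mL […].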

For another data set, the system named is Bacillus cereus. Briefly: Minimum inhibitory concentration (MIC) preventing growth of Bacillus cereus. The data set is classed as functional.
Another data set has as its system Bacillus subtilis. Briefly: Minimum inhibitory concentration (MIC) preventing growth of Bacillus subtilis. It counts as functional.
Data set [2] deals with Escherichia coli. In words: Minimum inhibitory concentration (MIC)preventing growth of Escherichia coli. It counts as functional.
The next data set relates to Klebsiella pneumoniae. Briefly: Minimum inhibitory concentration (MIC)preventing growth of Klebsiella pneumoniae. It counts as functional.
Another data set relates to Morganella morganii. In words: Minimum inhibitory concentration (MIC) preventing growth of Morganella morganii. The data set is classed as functional.
The test system of the next data set is Proteus vulgaris. In words: Minimum inhibitory concentration (MIC) preventing growth of Proteus vulgaris. It counts as functional.
Data set [3] relates to Staphylococcus epidermidis. Briefly: Minimum inhibitory concentration (MIC) preventing growth of Staphylococcus epidermidis. The data set is classed as functional.
Data set [4] has as its system Staphylococcus aureus. Briefly: Minimum inhibitory concentration (MIC) preventing growth of […]. The data set is classed as functional.
For the next data set, the system named is Enterococcus faecalis. In words: Minimum inhibitory concentration (MIC) preventing growth of Streptococcus faecalis ATCC 10541. The data set is classed as functional.
The next data set has as its system Enterobacter cloacae. In words: Minimum inhibitory concentration (MIC)preventing growth of Enterobacter cloacae. It counts as functional.
Data set [5] relates to Pseudomonas aeruginosa. In words: Minimum inhibitory concentration (MIC)preventing growth of Pseudomonas aeruginosa. The data set is classed as functional.
In data set [6] the test system is Escherichia coli. Briefly: Efficacy on systemic infections after oral administration in mice was determined against Escherichia coli HM-42. The data set is classed as functional. In outline:
(§2)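 Mouse protection test using 4 groups of 10 mice. Mice were infected intraperitoneally with a bacterial suspension slightly above LD100. A single oral dose was given immediately after infection, with four doses, one per group, chosen from in vitro activity. Survival was scored after one week, and ED50 (total mg/kg protecting 50% of mice) was interpolated from group survival rates.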

Data set [7] deals with Pseudomonas aeruginosa. Briefly: Efficacy on systemic infections after oral administration in mice was determined against Pseudomonas aeruginosa HS-116. It counts as functional. The method, boiled down:
as §2

The subject of data set [8] is Staphylococcus aureus. In words: Efficacy on systemic infections after oral administration in mice was determined against […] HS-93. The data set is classed as functional. In outline:
as §2

For data set [9], the system named is Mus musculus. In words: Blood level after oral administration in mice (50 mg/kg) was determined (area under the concentration-time curve recorded at 0.5, 1, 2, and 4 hour after dosing). It counts as ADME, organism-based. Also noted: dose 50 mg/kg, time < 4 hr, route oral. The following applies: in vivo. In outline: as §1

With `CNC1(C)CN(c2cc3c(cc2F)c(=O)c(C(=O)O)cn3C(C)(C)C)C1`, the AUC – broadly, the area under the concentration-time curve, a measure of exposure – with Mus musculus [1] turned out to be 4.6 µg·h/mL. The MIC (commonly the lowest concentration found to suppress growth) against Bacillus cereus came to 0.25 µg/mL (≈ 0.692 µM); against Bacillus subtilis, 0.06 µg/mL (≈ 0.166 µM); in the data set on Escherichia coli [2], 0.25 µg/mL (≈ 0.692 µM); against Klebsiella pneumoniae it was 0.06 µg/mL (≈ 0.166 µM); against Morganella morganii it was 0.5 µg/mL (≈ 1.38 µM); with Proteus vulgaris it was 0.5 µg/mL (≈ 1.38 µM). The MIC in data set [3] amounted to 0.25 µg/mL (≈ 0.692 µM); in the data set on Staphylococcus aureus [4] it was 0.25 µg/mL (≈ 0.692 µM); against Enterococcus faecalis, 0.5 µg/mL (≈ 1.38 µM); against Enterobacter cloacae, 0.25 µg/mL (≈ 0.692 µM); with Pseudomonas aeruginosa [5], 4 µg/mL (≈ 11.1 µM).

Take `NC1CN(c2c(F)cc3c(=O)c(C(=O)O)cn(-c4ccc(F)cc4F)c3c2Cl)C1`: the AUC in the data set on Mus musculus [1] stood at 13 µg·h/mL. Moreover, the MIC with Bacillus cereus, against Bacillus subtilis, in the data set on Escherichia coli [2], against Klebsiella pneumoniae, in the data set on Morganella morganii and in the data set on Proteus vulgaris was 0.015 µg/mL (≈ 0.0354 µM) in each case. The MIC in data set [3] came out at 0.015 µg/mL (≈ 0.0354 µM); against Staphylococcus aureus [4] it was 0.015 µg/mL (≈ 0.0354 µM); in the data set with Enterococcus faecalis it was 0.06 µg/mL (≈ 0.142 µM); against Enterobacter cloacae, 0.015 µg/mL (≈ 0.0354 µM); against Pseudomonas aeruginosa [5], 0.12 µg/mL (≈ 0.283 µM). The median effective dose (ED50) – broadly, the dose that gives a 50% effect, or the effect in half of the subjects – stood at 2.3 mg/kg with Escherichia coli [6], 55 mg/kg in the data set with Pseudomonas aeruginosa [7] and 1.7 mg/kg in the data set with Staphylococcus aureus [8].

As for `NC1CN(c2c(F)cc3c(=O)c(C(=O)O)cn(C4CC4)c3c2Cl)C1`, in the data set on Mus musculus [1], the exposure (AUC) is 8.5 µg·h/mL. The MIC against Bacillus cereus amounted to 0.12 µg/mL (≈ 0.341 µM); against Bacillus subtilis it was 0.06 µg/mL (≈ 0.171 µM); in the data set with Escherichia coli [2], 0.015 µg/mL (≈ 0.0426 µM); against Klebsiella pneumoniae it was 0.06 µg/mL (≈ 0.171 µM); with Morganella morganii, 0.015 µg/mL (≈ 0.0426 µM); in the data set on Proteus vulgaris, 0.015 µg/mL (≈ 0.0426 µM). For the same compound, the MIC in data set [3] was determined as 0.12 µg/mL (≈ 0.341 µM); in the data set with Staphylococcus aureus [4], 0.12 µg/mL (≈ 0.341 µM); with Enterococcus faecalis, 0.12 µg/mL (≈ 0.341 µM); in the data set on Enterobacter cloacae it was 0.015 µg/mL (≈ 0.0426 µM); in the data set with Pseudomonas aeruginosa [5], 0.25 µg/mL (≈ 0.711 µM). The values for the ED50 in the data set on Escherichia coli [6], in the data set on Pseudomonas aeruginosa [7] and with Staphylococcus aureus [8] were 1.1 mg/kg, 34 mg/kg and 7.2 mg/kg, respectively.

For `CNC1CN(c2c(F)cc3c(=O)c(C(=O)O)cn(C4CC4)c3c2Cl)C1`, the area under the curve (AUC) in the data set on Mus musculus [1] is 4 µg·h/mL. The MIC with Bacillus cereus is 0.12 µg/mL (≈ 0.328 µM); against Bacillus subtilis it was 0.015 µg/mL (≈ 0.041 µM); with Escherichia coli [2], 0.015 µg/mL (≈ 0.041 µM); in the data set with Klebsiella pneumoniae, 0.12 µg/mL (≈ 0.328 µM); against Morganella morganii, 0.015 µg/mL (≈ 0.041 µM); in the data set with Proteus vulgaris it was 0.015 µg/mL (≈ 0.041 µM). In addition, the minimal inhibitory concentration (MIC) came to 0.06 µg/mL (≈ 0.164 µM) in data set [3]; 0.06 µg/mL (≈ 0.164 µM) in the data set on Staphylococcus aureus [4]; 0.25 µg/mL (≈ 0.683 µM) in the data set on Enterococcus faecalis; 0.015 µg/mL (≈ 0.041 µM) with Enterobacter cloacae; 0.25 µg/mL (≈ 0.683 µM) in the data set on Pseudomonas aeruginosa [5]. Besides, the ED50 is 2 mg/kg with Escherichia coli [6], 39 mg/kg in the data set with Pseudomonas aeruginosa [7] and 15.2 mg/kg with Staphylococcus aureus [8].

The compound `CC1(N)CN(c2cc3c(cc2F)c(=O)c(C(=O)O)cn3C(C)(C)C)C1` gave an AUC in the data set on Mus musculus [1] of 5.4 µg·h/mL. In addition, the MIC worked out at 0.25 µg/mL (≈ 0.72 µM) in the data set with Bacillus cereus; 0.06 µg/mL (≈ 0.173 µM) with Bacillus subtilis; 0.12 µg/mL (≈ 0.345 µM) against Escherichia coli [2]; 0.12 µg/mL (≈ 0.345 µM) in the data set with Klebsiella pneumoniae; 0.25 µg/mL (≈ 0.72 µM) with Morganella morganii; 0.25 µg/mL (≈ 0.72 µM) in the data set on Proteus vulgaris. Moreover, the MIC in [3] came out at 0.12 µg/mL (≈ 0.345 µM); with Staphylococcus aureus [4], 0.25 µg/mL (≈ 0.72 µM); against Enterococcus faecalis, 0.5 µg/mL (≈ 1.44 µM); against Enterobacter cloacae, 0.25 µg/mL (≈ 0.72 µM); with Pseudomonas aeruginosa [5], 2 µg/mL (≈ 5.76 µM).

In the data set on Mus musculus [1], `O=C(O)c1cn(C2CC2)c2cc(N3CCNCC3)c(F)cc2c1=O` [CIPROFLOXACIN] displayed an AUC of 2.3 µg·h/mL. For the same compound, the MIC with Bacillus cereus was 0.25 µg/mL (≈ 0.754 µM); in the data set with Bacillus subtilis it was 0.06 µg/mL (≈ 0.181 µM); against Klebsiella pneumoniae it was 0.03 µg/mL (≈ 0.0905 µM); in the data set with Morganella morganii, 0.06 µg/mL (≈ 0.181 µM); in the data set on Proteus vulgaris it was 0.06 µg/mL (≈ 0.181 µM); in [3], 0.5 µg/mL (≈ 1.51 µM). The minimal inhibitory concentration (MIC) was 0.25 µg/mL (≈ 0.754 µM) in the data set with Staphylococcus aureus [4], 0.5 µg/mL (≈ 1.51 µM) with Enterococcus faecalis and 0.12 µg/mL (≈ 0.362 µM) against Pseudomonas aeruginosa [5]. Moreover, the ED50 amounted to 3 mg/kg in the data set on Escherichia coli [6], 70.3 mg/kg in the data set on Pseudomonas aeruginosa [7] and 45.1 mg/kg in the data set on Staphylococcus aureus [8].

For the compound `NC1CN(c2cc3c(cc2F)c(=O)c(C(=O)O)cn3C2CC2)C1`, the AUC in the data set with Mus musculus [9] stood at 3 µg·h/mL. Besides, the minimum inhibitory concentration (MIC) is 0.12 µg/mL (≈ 0.378 µM) against Bacillus cereus; 0.03 µg/mL (≈ 0.0945 µM) against Bacillus subtilis; 0.03 µg/mL (≈ 0.0945 µM) against Escherichia coli [2]; 0.03 µg/mL (≈ 0.0945 µM) in the data set with Klebsiella pneumoniae; 0.03 µg/mL (≈ 0.0945 µM) against Morganella morganii; 0.12 µg/mL (≈ 0.378 µM) with Proteus vulgaris. For the same compound, the MIC in data set [3] was determined as 0.12 µg/mL (≈ 0.378 µM); with Staphylococcus aureus [4] it was 0.25 µg/mL (≈ 0.788 µM); against Enterococcus faecalis, 0.5 µg/mL (≈ 1.58 µM); with Enterobacter cloacae, 0.03 µg/mL (≈ 0.0945 µM); with Pseudomonas aeruginosa [5], 0.25 µg/mL (≈ 0.788 µM). In addition, the ED50 in the data set on Escherichia coli [6] turned out to be 3.6 mg/kg; in the data set on Pseudomonas aeruginosa [7], 82.2 mg/kg; in the data set on Staphylococcus aureus [8], 44 mg/kg.

Source of the values: ChEMBL document CHEMBL1126625, “7-Azetidinylquinolones as antibacterial agents. Synthesis and structure-activity relationships” (J Med Chem, 1993).
